Assay results reported in ChEMBL document CHEMBL1134340, “GnRH antagonists: a new generation of long acting analogues incorporating p-ureido-phenylalanines at positions 5 and 6” (J Med Chem, 2001).
*1 amine or outer side, *2 acyl side, *3 side chain or, on linkers, in order; H or OH if unused. Where a SMILES comes first, the peptide text is derived from it. Side-chain parts run from the residue outwards. [ ]: non-standard residue; d: D form. dPhe(4-NHCONH2) = NC(=O)Nc1ccc(C[C@@H](N)C(=O)O)cc1; Phe(4-NHCONH2) = NC(=O)Nc1ccc(C[C@H](N)C(=O)O)cc1; dPhe(4-NH2) = Nc1ccc(C[C@@H](N)C(=O)O)cc1; dPhe(4-Cl) = N[C@H](Cc1ccc(Cl)cc1)C(=O)O; Phe(4-NH2) = Nc1ccc(C[C@H](N)C(=O)O)cc1; d2Nal = N[C@H](Cc1ccc2ccccc2c1)C(=O)O; Lys(iPr) = CC(C)NCCCC[C@H](N)C(=O)O; d3Pal = N[C@H](Cc1cccnc1)C(=O)O; CO = O=C([*:1])[*:2]

Assays:
Rattus norvegicus [1] = species: Rattus norvegicus; assay: Compound was tested for inhibition of Leutenizing hormone release at 96 hours (very long duration) in castrated male rat assay; assay type: functional; parameters: concentration or dose not given beside the values
In short: (§1)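 Male Sprague-Dawley rats (180-200 g), castrated under ether 10 days earlier, 5 per group. 50 µg/rat given sc in 100 µL 40 mM phosphate buffer with 0.1% BSA and 0.6% DMSO; acyline run as internal standard. Tail blood taken predose and at 24, 48, 72, 96 (sometimes 120) h; plasma LH by RIA. Duration classed by >80% LH inhibition at each time.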

[2] = biological target: T1, Gonadotropin-releasing hormone receptor (Homo sapiens, UniProt P30968); assay: Antagonism of human GnHR receptor, determined in a reporter gene assay in HEK293 cells; assay type: functional, cell-based
T1 sequence (P30968 whole entry): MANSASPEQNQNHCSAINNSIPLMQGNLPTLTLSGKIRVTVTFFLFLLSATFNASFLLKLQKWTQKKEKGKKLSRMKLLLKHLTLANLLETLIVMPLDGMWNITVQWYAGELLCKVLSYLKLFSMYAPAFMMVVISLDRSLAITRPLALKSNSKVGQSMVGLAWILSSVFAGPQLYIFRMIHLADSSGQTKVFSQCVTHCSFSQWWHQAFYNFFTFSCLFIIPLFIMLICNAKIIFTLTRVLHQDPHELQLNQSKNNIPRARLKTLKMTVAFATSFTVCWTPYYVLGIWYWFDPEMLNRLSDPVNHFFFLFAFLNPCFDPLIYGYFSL
In short: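 HEK293 cells stably expressing cloned human GnRH receptor plus luciferase reporter under LH alpha subunit promoter, plated 24 h before assay. Compound in 1% DMSO added 10 min at 37 °C, then GnRH at 3 nM final; 5 h incubation, luciferase luminescence read. Six concentrations in duplicate; blank-subtracted cps as % of GnRH control; mean of two determinations.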

Rattus norvegicus [3] = species: Rattus norvegicus; assay: Compound was tested for inhibition of Leutenizing hormone release at 48 hours (intermediate duration) in castrated male rat assay; assay type: functional; parameters: concentration or dose not given beside the values; in short: as §1
Rattus norvegicus [4] = species: Rattus norvegicus; assay: Compound was tested for histamine release at a concentration of 100 ug/mL; assay type: functional
In short: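 Sprague-Dawley rat peritoneal mast cells, Percoll-purified, in heparinized balanced salt solution with albumin, pH 7.2. Cells exposed to compound or vehicle for 2 min at 37 °C. Supernatant histamine measured spectrofluorometrically after o-phthalaldehyde derivatization; pellets lysed for retained histamine. Reported as % of total histamine released, corrected for spontaneous release in vehicle.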

[5] = biological target: T1, Gonadotropin-releasing hormone receptor; assay: Competitive antagonism of GnRH-induced response in the reporter gene assay; assay type: functional; details: read-out: pA2 (converted)
In short: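 Same HEK293 human GnRH receptor luciferase reporter cells. Seven-point GnRH curve (10 µM to 10 pM final) run in duplicate without or with four to five increasing compound concentrations (10 min preincubation, 37 °C), then 5 h and luminescence. GnRH EC50 at each level by four-parameter logistic fit, giving pA2; mean of two determinations in duplicate.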

Rattus norvegicus [6] = species: Rattus norvegicus; assay: Compound was tested for inhibition of Leutenizing hormone release at 72 hours (long duration) in castrated male rat assay; assay type: functional; parameters: concentration or dose not given beside the values; in short: as §1

Row | SMILES | Inhibition (Rattus norvegicus [1]) | IC50 [2] | Inhibition (Rattus norvegicus [3]) | HR (Rattus norvegicus [4]) | Kb [5] | Inhibition (Rattus norvegicus [6])
1 | CC(=O)N[C@H](Cc1ccc2ccccc2c1)C(=O)N[C@H](Cc1ccc(Cl)cc1)C(=O)N[C@H](Cc1cccnc1)C(=O)N[C@@H](CO)C(=O)N[C@@H](Cc1ccc(NC(=O)[C@@H]2CC(=O)NC(=O)N2)cc1)C(=O)N[C@H](Cc1ccc(NC(N)=O)cc1)C(=O)N[C@@H](CC(C)C)C(=O)N[C@@H](CCCCNC(C)C)C(=O)N1CCC[C@H]1C(=O)N[C@H](C)CO | >80% | – | – | – | – | –
2 | CC(=O)Nc1ccc(C[C@@H](NC(=O)[C@H](Cc2ccc(NC(=O)[C@H]3CNC(=O)N3)cc2)NC(=O)[C@H](CO)NC(=O)[C@@H](Cc2cccnc2)NC(=O)[C@@H](Cc2ccc(Cl)cc2)NC(=O)[C@@H](Cc2ccc3ccccc3c2)NC(C)=O)C(=O)N[C@@H](CC(C)C)C(=O)N[C@@H](CCCCNC(C)C)C(=O)N2CCC[C@H]2C(=O)N[C@H](C)C(N)=O)cc1 | – | 10.8 nM | >80% | – | – | –
3 | CCNC(=O)[C@@H]1CCCN1C(=O)[C@H](CCCCNC(C)C)NC(=O)[C@H](CC(C)C)NC(=O)[C@@H](Cc1ccc(CNC(N)=O)cc1)NC(=O)[C@H](Cc1ccc(NC(=O)[C@@H]2CC(=O)NC(=O)N2)cc1)NC(=O)[C@H](CO)NC(=O)[C@@H](Cc1cccnc1)NC(=O)[C@@H](Cc1ccc(Cl)cc1)NC(=O)[C@@H](Cc1ccc2ccccc2c1)NC(C)=O | – | – | >80% | – | – | –
4 | CNC(=O)Nc1ccc(C[C@H](NC(=O)[C@H](CO)NC(=O)[C@@H](Cc2cccnc2)NC(=O)[C@@H](Cc2ccc(Cl)cc2)NC(=O)[C@@H](Cc2ccc3ccccc3c2)NC(C)=O)C(=O)N[C@H](Cc2ccc(NC(=O)NC)cc2)C(=O)N[C@@H](CC(C)C)C(=O)N[C@@H](CCCCNC(C)C)C(=O)N2CCC[C@H]2C(=O)N[C@H](C)C(N)=O)cc1 (Ac-[d2Nal][dPhe(4-Cl)][d3Pal]S[Phe(4-NH2)]([CO-NHMe])[dPhe(4-NH2)]([CO-NHMe])L[Lys(iPr)]P[dA]-NH2) | – | – | >80% | – | – | –
5 | CC(=O)Nc1ccc(C[C@H](NC(=O)[C@H](CO)NC(=O)[C@@H](Cc2cccnc2)NC(=O)[C@@H](Cc2ccc(Cl)cc2)NC(=O)[C@@H](Cc2ccc3ccccc3c2)NC(C)=O)C(=O)N[C@H](Cc2ccc(CNC(N)=O)cc2)C(=O)N[C@@H](CC(C)C)C(=O)N[C@@H](CCCCNC(C)C)C(=O)N2CCC[C@H]2C(=O)N[C@H](C)C(N)=O)cc1 | – | – | >80% | – | – | –
6 | CC(=O)Nc1ccc(C[C@@H](NC(=O)[C@H](Cc2ccc(NC(=O)[C@@H]3CC(=O)NC(=O)N3)cc2)NC(=O)[C@H](CO)NC(=O)[C@@H](Cc2cccnc2)NC(=O)[C@@H](Cc2ccc(Cl)cc2)NC(=O)[C@@H](Cc2ccc3ccccc3c2)NC(C)=O)C(=O)N[C@@H](CC(C)C)C(=O)N[C@@H](CCCCNC(C)C)C(=O)N2CCC[C@H]2C(=O)N[C@H](C)C(N)=O)cc1 | >80% | 4.3 nM | – | 54% | 1.26 nM | –
7 | CC(=O)Nc1ccc(C[C@H](NC(=O)[C@H](CO)NC(=O)[C@@H](Cc2cccnc2)NC(=O)[C@@H](Cc2ccc(Cl)cc2)NC(=O)[C@@H](Cc2ccc3ccccc3c2)NC(C)=O)C(=O)N[C@H](Cc2ccc(NC(N)=O)cc2)C(=O)N[C@@H](CC(C)C)C(=O)N[C@@H](CCCCNC(C)C)C(=O)N2CCC[C@H]2C(=O)N[C@H](C)C(N)=O)cc1 (Ac-[d2Nal][dPhe(4-Cl)][d3Pal]S[Phe(4-NH2)](Ac)[dPhe(4-NHCONH2)]L[Lys(iPr)]P[dA]-NH2) | – | 6.1 nM | – | – | 0.501 nM | >80%
8 | CC(=O)Nc1ccc(C[C@@H](NC(=O)[C@H](Cc2ccc(NC(=O)C(NC(N)=O)NC(N)=O)cc2)NC(=O)[C@H](CO)NC(=O)[C@@H](Cc2cccnc2)NC(=O)[C@@H](Cc2ccc(Cl)cc2)NC(=O)[C@@H](Cc2ccc3ccccc3c2)NC(C)=O)C(=O)N[C@@H](CC(C)C)C(=O)N[C@@H](CCCCNC(C)C)C(=O)N2CCC[C@H]2C(=O)N[C@H](C)C(N)=O)cc1 | – | 8.9 nM | >80% | – | – | –
9 | CC(=O)Nc1ccc(C[C@@H](NC(=O)[C@H](Cc2ccc(NC(N)=O)cc2)NC(=O)[C@H](CO)NC(=O)[C@@H](Cc2cccnc2)NC(=O)[C@@H](Cc2ccc(Cl)cc2)NC(=O)[C@@H](Cc2ccc3ccccc3c2)NC(C)=O)C(=O)N[C@@H](CC(C)C)C(=O)N[C@@H](CCCCNC(C)C)C(=O)N2CCC[C@H]2C(=O)N[C@H](C)C(N)=O)cc1 (Ac-[d2Nal][dPhe(4-Cl)][d3Pal]S[Phe(4-NHCONH2)][dPhe(4-NH2)](Ac)L[Lys(iPr)]P[dA]-NH2) | – | 7.2 nM | >80% | – | – | –
10 | CC(=O)N[C@H](Cc1ccc2ccccc2c1)C(=O)N[C@H](Cc1ccc(Cl)cc1)C(=O)N[C@H](Cc1cccnc1)C(=O)N[C@@H](CO)C(=O)N[C@@H](Cc1ccc(NC(=O)[C@@H]2CC(=O)NC(=O)N2)cc1)C(=O)N[C@H](CCCNC(N)=O)C(=O)N[C@@H](CC(C)C)C(=O)N[C@@H](CCCCNC(C)C)C(=O)N1CCC[C@H]1C(=O)N[C@H](C)C(N)=O | – | – | – | – | – | >80%
11 | CC(=O)Nc1ccc(C[C@@H](NC(=O)[C@H](Cc2ccc(NC(=O)[C@H]3CC(=O)NC(=O)N3)cc2)NC(=O)[C@H](CO)NC(=O)[C@@H](Cc2cccnc2)NC(=O)[C@@H](Cc2ccc(Cl)cc2)NC(=O)[C@@H](Cc2ccc3ccccc3c2)NC(C)=O)C(=O)N[C@@H](CC(C)C)C(=O)N[C@@H](CCCCNC(C)C)C(=O)N2CCC[C@H]2C(=O)N[C@H](C)C(N)=O)cc1 | – | 8.6 nM | – | – | 1 nM | >80%
12 | CC(=O)N[C@H](Cc1ccc2ccccc2c1)C(=O)N[C@H](Cc1ccc(Cl)cc1)C(=O)N[C@H](Cc1cccnc1)C(=O)N[C@@H](CO)C(=O)N[C@@H](Cc1ccc(NC(=O)[C@@H]2CC(=O)NC(=O)N2)cc1)C(=O)N[C@H](Cc1ccc(NC(N)=O)cc1)C(=O)N[C@@H](CC(C)C)C(=O)N[C@@H](CCCCNC(C)C)C(=O)N1CCC[C@H]1C(=O)N[C@H](C)C(N)=O [DEGARELIX] | – | 8.8 nM | >80% | – | 0.631 nM | –
13 | CC(=O)N[C@H](Cc1ccc2ccccc2c1)C(=O)N[C@H](Cc1ccc(Cl)cc1)C(=O)N[C@H](Cc1cccnc1)C(=O)N[C@@H](CO)C(=O)N[C@@H](Cc1ccc(NC(=O)[C@@H]2CC(=O)NC(=O)N2)cc1)C(=O)N[C@H](Cc1ccc(CNC(N)=O)cc1)C(=O)N[C@@H](CC(C)C)C(=O)N[C@@H](CCCCNC(C)C)C(=O)N1CCC[C@H]1C(=O)N[C@H](C)CO | >80% | 7.8 nM | – | – | 1 nM | –
14 | CC(=O)Nc1ccc(C[C@@H](NC(=O)[C@H](Cc2ccc(NC(=O)C[C@@H]3NC(=O)NC3=O)cc2)NC(=O)[C@H](CO)NC(=O)[C@@H](Cc2cccnc2)NC(=O)[C@@H](Cc2ccc(Cl)cc2)NC(=O)[C@@H](Cc2ccc3ccccc3c2)NC(C)=O)C(=O)N[C@@H](CC(C)C)C(=O)N[C@@H](CCCCNC(C)C)C(=O)N2CCC[C@H]2C(=O)N[C@H](C)C(N)=O)cc1 | – | 8.1 nM | >80% | – | – | –
15 | CC(=O)Nc1ccc(C[C@@H](NC(=O)[C@H](Cc2ccc(NC(=O)[C@@H]3CNC(=O)N3)cc2)NC(=O)[C@H](CO)NC(=O)[C@@H](Cc2cccnc2)NC(=O)[C@@H](Cc2ccc(Cl)cc2)NC(=O)[C@@H](Cc2ccc3ccccc3c2)NC(C)=O)C(=O)N[C@@H](CC(C)C)C(=O)N[C@@H](CCCCNC(C)C)C(=O)N2CCC[C@H]2C(=O)N[C@H](C)C(N)=O)cc1 | – | 9.1 nM | – | – | 0.631 nM | >80%
16 | CC(=O)N[C@H](Cc1ccc2ccccc2c1)C(=O)N[C@H](Cc1ccc(Cl)cc1)C(=O)N[C@H](Cc1cccnc1)C(=O)N[C@@H](CO)C(=O)N[C@@H](Cc1ccc(NC(=O)[C@@H]2CC(=O)NC(=O)N2)cc1)C(=O)N[C@H](Cc1ccc(CNC(N)=O)cc1)C(=O)N[C@@H](CC(C)C)C(=O)N[C@@H](CCCCNC(C)C)C(=O)N1CCC[C@H]1C(=O)N[C@@H](C)CO | >80% | 5.5 nM | – | – | 0.631 nM | –
